In ChEMBL document CHEMBL1134454, “Synthesis and evaluation of oxodioxolenylmethyl carbamate prodrugs of pseudomycins” (2001) one finds MIC, ED50 and Activity data, which are given here for 8 compounds.

Broadly, the MIC is the lowest concentration found to suppress growth. High values mean a less susceptible organism, low ones a more susceptible organism. Usually ED50 stands for the dose that gives a 50% effect, or the effect in half of the subjects.

Values after ≈ are worked out from the molar mass of the structure shown. Bridge positions count the residues as written; N and C are the ends. Square brackets hold non-standard residues; d marks the D form. Peptide text beside a SMILES is read from it. * marks the point of attachment. Tetradecanoyl(3R-OH) = CCCCCCCCCCC[C@@H](O)CC(=O)*; Asp(3S-OH) = N[C@H](C(=O)O)[C@H](O)C(=O)O; Thr(4-Cl) = N[C@H](C(=O)O)[C@H](O)CCl; aThr = C[C@H](O)[C@H](N)C(=O)O; dDab = NCC[C@@H](N)C(=O)O; Dab = NCC[C@H](N)C(=O)O; Dhb = C/C=C(\N)C(=O)O

One assay concerns Aspergillus fumigatus. The assay can be described thus: In vitro potency against Aspergillus fumigatus. It counts as functional. The method, boiled down:
(§1)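 Broth microdilution in Sabouraud broth. Compounds were dissolved in DMSO and diluted to 20 μg/mL final in the first well, then serially 2-fold. Yeasts were grown on Sabouraud dextrose agar at 35 °C for 24 h, suspended in saline and adjusted to 2×10^5/mL in broth. A. fumigatus spores were taken from potato dextrose agar mycelia into 0.1% Tween 80/saline. MIC was the lowest concentration giving 90–100% visible growth inhibition versus controls.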

The subject of another assay is Candida albicans. The assay can be described thus: In vitro potency against Candida albicans. Type of assay: functional. In a few lines: as §1
The next assay concerns Cryptococcus neoformans. The assay can be described thus: In vitro potency against Cryptococcus neoformans. It counts as functional. In a few lines: as §1
Assay [1] is filed under the species Mus musculus. The assay can be described thus: Drug concentration required to achieve 50% survival of fungal infection compared with untreated animals in experiment 1. Type of assay: functional. In a few lines: (§2)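 Outbred male ICR mice (18–20 g), X-irradiated 400 r 24 h before infection. C. albicans A26 blastospores, 2×10^6 per mouse, given iv by lateral tail vein. Dosed 0.2 mL at 20, 10 and 5 mg/kg at 0, 4, 24 and 48 h post-infection, in 4.0% hydroxypropyl cyclodextrin/sodium acetate pH 7.0/1.75% dextrose. Survival followed 7 days; ED50 by Reed and Muench.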

The species named for assay [2] is Mus musculus. The assay can be described thus: Evaluated for tail vein toxicity assay in male ICR mice; Partial positive. It counts as functional, organism-based.
For assay [3], the species on record is Mus musculus. The assay can be described thus: Drug concentration required to achieve 50% survival of fungal infection compared with untreated animals in experiment 2. Type of assay: functional. The method, boiled down:
as §2

Assay [4] is filed under the species Mus musculus. The assay can be described thus: Evaluated for tail vein toxicity assay in male ICR mice; Positive. Type of assay: functional, organism-based.
Assay [5] is filed under the species Mus musculus. The assay can be described thus: Evaluated for tail vein toxicity assay in male ICR mice; Negative. Type of assay: functional, organism-based.

Regarding `C/C=C1\NC(=O)[C@H]([C@H](C)O)NC(=O)[C@H](CCN)NC(=O)[C@H](CCCCNC(=O)OCc2oc(=O)oc2C)NC(=O)[C@H](CC(=O)O)NC(=O)[C@@H](CCNC(=O)OCc2oc(=O)oc2C)NC(=O)[C@@H](NC(=O)C[C@H](O)CCCCCCCCCCC)COC(=O)[C@H]([C@H](O)CCl)NC(=O)[C@H]([C@H](O)C(=O)O)NC1=O`, the MIC with Aspergillus fumigatus is over 20 µg/mL; in the assay on Candida albicans, 5 µg/mL (≈ 3.29 µM); in the assay on Cryptococcus neoformans, 0.3 µg/mL (≈ 0.197 µM). The ED50 in the assay listed under Mus musculus [1] came to 7.07 mg/kg. Besides, in the assay filed under Mus musculus [2], the Activity entry is recorded as “Partial positive”.

For `C/C=C1\NC(=O)[C@H]([C@H](C)O)NC(=O)[C@H](CCN)NC(=O)[C@H](CCCCN)NC(=O)[C@H](CC(=O)O)NC(=O)[C@@H](CCN)NC(=O)[C@@H](NC(=O)C[C@H](O)CCCCCCCCCCCCC)COC(=O)[C@H]([C@H](O)CCl)NC(=O)[C@H]([C@H](O)C(=O)O)NC1=O`, the MIC in the assay with Aspergillus fumigatus was 10 µg/mL (≈ 8.09 µM); against Candida albicans, 0.312 µg/mL (≈ 0.252 µM); in the assay on Cryptococcus neoformans, under 0.02 µg/mL. Besides, the ED50 in the assay listed under Mus musculus [3] is 12.4 mg/kg; in the assay filed under Mus musculus [1] it was 7.8 mg/kg. In addition, the Activity result in the assay listed under Mus musculus [4] is “Positive”.

In the case of `C/C=C1\NC(=O)[C@H]([C@H](C)O)NC(=O)[C@H](CCNC(=O)OCc2oc(=O)oc2C)NC(=O)[C@H](CCCCN)NC(=O)[C@H](CC(=O)O)NC(=O)[C@@H](CCN)NC(=O)[C@@H](NC(=O)C[C@H](O)CCCCCCCCCCC)COC(=O)[C@H]([C@H](O)CCl)NC(=O)[C@H]([C@H](O)C(=O)O)NC1=O`, the values for the MIC in the assay on Aspergillus fumigatus, against Candida albicans and against Cryptococcus neoformans were over 20 µg/mL, 5 µg/mL (≈ 3.67 µM) and 1.3 µg/mL (≈ 0.953 µM), respectively. The compound further displayed an ED50 in the assay filed under Mus musculus [1] of 5.95 mg/kg. The Activity result in the assay filed under Mus musculus [5] was “Negative”.

For the compound `C/C=C1\NC(=O)[C@H]([C@H](C)O)NC(=O)[C@H](CCNC(=O)OCc2oc(=O)oc2C)NC(=O)[C@H](CCCCNC(=O)OCc2oc(=O)oc2C)NC(=O)[C@H](CC(=O)O)NC(=O)[C@@H](CCNC(=O)OCc2oc(=O)oc2C)NC(=O)[C@@H](NC(=O)C[C@H](O)CCCCCCCCCCCCC)COC(=O)[C@H]([C@H](O)CCl)NC(=O)[C@H]([C@H](O)C(=O)O)NC1=O`, the MIC in the assay on Aspergillus fumigatus was over 20 µg/mL; in the assay on Candida albicans it was over 20 µg/mL; in the assay with Cryptococcus neoformans it was 5 µg/mL (≈ 2.93 µM). Also, the ED50 in the assay listed under Mus musculus [3] turned out to be 10.8 mg/kg; in the assay listed under Mus musculus [1] it was 12.4 mg/kg. In addition, in the assay listed under Mus musculus [5], the Activity result is “Negative”.

`C/C=C1\NC(=O)[C@H]([C@H](C)O)NC(=O)[C@H](CCNC(=O)OCc2oc(=O)oc2C)NC(=O)[C@H](CCCCN)NC(=O)[C@H](CC(=O)O)NC(=O)[C@@H](CCN)NC(=O)[C@@H](NC(=O)C[C@H](O)CCCCCCCCCCCCC)COC(=O)[C@H]([C@H](O)CCl)NC(=O)[C@H]([C@H](O)C(=O)O)NC1=O` displayed an ED50 in the assay filed under Mus musculus [1] of 9 mg/kg. Also, in the assay filed under Mus musculus [2], the Activity entry is “Partial positive”.

Compound `C/C=C1\NC(=O)[C@H]([C@H](C)O)NC(=O)[C@H](CCN)NC(=O)[C@H](CCCCNC(=O)OCc2oc(=O)oc2C)NC(=O)[C@H](CC(=O)O)NC(=O)[C@@H](CCNC(=O)OCc2oc(=O)oc2C)NC(=O)[C@@H](NC(=O)C[C@H](O)CCCCCCCCCCCCC)COC(=O)[C@H]([C@H](O)CCl)NC(=O)[C@H]([C@H](O)C(=O)O)NC1=O` gave an ED50 in the assay filed under Mus musculus [1] of over 20 mg/kg. Besides, the Activity entry in the assay filed under Mus musculus [2] is recorded as “Partial positive”.

With `C/C=C1\NC(=O)[C@H]([C@H](C)O)NC(=O)[C@H](CCN)NC(=O)[C@H](CCCCN)NC(=O)[C@H](CC(=O)O)NC(=O)[C@@H](CCN)NC(=O)[C@@H](NC(=O)C[C@H](O)CCCCCCCCCCC)COC(=O)[C@H]([C@H](O)CCl)NC(=O)[C@H]([C@H](O)C(=O)O)NC1=O` [PSEUDOMYCIN B] ({Tetradecanoyl(3R-OH)}-S[dDab]DK[Dab][aThr][Dhb][Asp(3S-OH)][Thr(4-Cl)]; ester 1-C), the figures for the MIC against Aspergillus fumigatus, with Candida albicans and with Cryptococcus neoformans were over 20 µg/mL, 0.625 µg/mL (≈ 0.517 µM) and 0.078 µg/mL (≈ 0.0646 µM), respectively. The compound further had an ED50 in the assay filed under Mus musculus [3] of 3.8 mg/kg. Further, the Activity result in the assay filed under Mus musculus [4] is “Positive”.

Turning to `C/C=C1\NC(=O)[C@H]([C@H](C)O)NC(=O)[C@H](CCNC(=O)OCc2oc(=O)oc2C)NC(=O)[C@H](CCCCNC(=O)OCc2oc(=O)oc2C)NC(=O)[C@H](CC(=O)O)NC(=O)[C@@H](CCNC(=O)OCc2oc(=O)oc2C)NC(=O)[C@@H](NC(=O)C[C@H](O)CCCCCCCCCCC)COC(=O)[C@H]([C@H](O)CCl)NC(=O)[C@H]([C@H](O)C(=O)O)NC1=O`, the MIC is over 20 µg/mL against Aspergillus fumigatus, over 20 µg/mL against Candida albicans and 10 µg/mL (≈ 5.97 µM) against Cryptococcus neoformans. The ED50 in the assay filed under Mus musculus [3] turned out to be 7.8 mg/kg; in the assay filed under Mus musculus [1], 6.85 mg/kg. The Activity result in the assay filed under Mus musculus [5] was “Negative”.
